Assay results reported in ChEMBL document CHEMBL1151777, “Quantitating the concentration of Py-Im polyamide-fluorescein conjugates in live cells” (Bioorg Med Chem Lett, 2008).
Activity calls are given as the source filed them. The calls are words filed in the database; no cut-off is given here.

What was measured:
[1] = Binding affinity to DNA 5'WTWCGW3' sequence
In short: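 Labeled DNA equilibrated with polyamide 14-16 h at 22°C in 10 mM Tris-HCl, 10 mM KCl, 10 mM MgCl2, 5 mM CaCl2, pH 7.0, then cleaved with DNase I. Binding isotherms built from normalized theta values.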

HeLa [2] = experiment: Induction of nuclear localization in human HeLa cells at 2 uM after 12 to 14 hrs by confocal laser scanning microscopy; type: functional, cell-based
In short: (§1)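 Live cells were incubated 12-14 h at 37°C, 5% CO2 with 2 µM polyamide and imaged directly by confocal microscopy with fluorescein filters. Nuclear staining was scored qualitatively against medium fluorescence; a positive score means nuclear signal exceeds that of the medium.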

U-251 [3] = experiment: Induction of nuclear localization in human U251 cells at 2 uM after 12 to 14 hrs by confocal laser scanning microscopy; type: functional, cell-based; in short: as §1
HeLa [4] = experiment: Inhibition of VEGF expression in human HeLa cells by quantitative RT-PCR; type: functional, cell-based
DNA = experiment: Binding affinity to calf thymus DNA at 2 uM assessed as fluorescence enhancement by steady-state fluorimetry relative to control; type: nucleic-acid assay; settings: Bos taurus
In short: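 Sonicated calf thymus DNA serially diluted in supplemented medium (0 to 1000 μM bp), polyamide at 2 μM final. Excitation 490 nm, emission scanned 500-650 nm, 2 nm slits, room temperature. Enhancement taken as the DNA-bound fluorescence relative to the DNA-free emission.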

[5] = Drug uptake in nucleus of human HeLa cells at 2 uM after 12 to 14 hrs by confocal microscopy in presence of calf thymus DNA; type: ADME, cell-based
In short: (§2)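 Cells grown 24 h in glass-bottom dishes, then given 2 µM polyamide in fresh medium for 12-14 h at 37°C, 5% CO2, and imaged live with a 40× oil objective using fluorescein filters. Calibration standards were polyamide serial dilutions in medium with 500 μM bp sonicated calf thymus DNA. Nuclear concentration was interpolated from the linear calibration curve. At least three images per condition, at least ten cells per image; cell cycles unsynchronized.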

[6] = Drug uptake in nucleus of human U251 cells at 2 uM after 12 to 14 hrs by confocal microscopy in presence of calf thymus DNA; type: ADME, cell-based; settings: u-251, 2 µM; in short: as §2
HeLa [7] = experiment: Cytotoxicity against human HeLa cells assessed as cell viability by trypan blue assay; type: functional
In short: (§3)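 Following 12-14 h polyamide exposure (0, 0.4, 2 or 10 μM final) at 37°C, 5% CO2, cells were trypsinized, pelleted and resuspended in HBSS (no Mg2+/Ca2+, 2.5 mg/mL BSA, 10 mM HEPES, pH 7.0-7.2). Viability was checked by trypan blue staining before flow cytometry.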

U-251 [8] = experiment: Cytotoxicity against human U251 cells assessed as cell viability by trypan blue assay; type: functional; in short: as §3
HeLa [9] = experiment: Drug level in human HeLa cells at 2 uM after 12 to 14 hrs flow cytometry; type: ADME, cell-based
In short: (§4)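 Cells at 1.33×10^5 cells/mL grown 24 h, medium replaced, polyamide added at 0, 0.4, 2 or 10 μM final, 12-14 h at 37°C, 5% CO2. Washed, resuspended in HBSS at 5×10^5 cells/mL. 10,000 cells per sample read in the fluorescein channel. Fluorophores per cell interpolated from a linear curve of the five highest Rainbow bead peaks, then divided by a modeled nuclear volume of 1×10^-12 L (cylinder, radius 10 µm, height 5 µm).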

HeLa [10] = experiment: Drug level in human HeLa cells at 10 uM after 12 to 14 hrs flow cytometry; type: ADME, cell-based; in short: as §4
HeLa [11] = experiment: Drug level in human HeLa cells at 0.4 uM after 12 to 14 hrs flow cytometry; type: ADME, cell-based; in short: as §4
U-251 [12] = experiment: Drug level in human U251 cells at 0.4 uM after 12 to 14 hrs flow cytometry; type: ADME, cell-based; settings: u-251, 0.4 µM; in short: as §4
U-251 [13] = experiment: Drug level in human U251 cells at 2 uM after 12 to 14 hrs flow cytometry; type: ADME, cell-based; settings: u-251, 2 µM; in short: as §4
U-251 [14] = experiment: Drug level in human U251 cells at 10 uM after 12 to 14 hrs flow cytometry; type: ADME, cell-based; settings: u-251, 10 µM; in short: as §4

For `Cn1cc(NC(=O)c2cc(NC(=O)c3nc(NC(=O)c4cc(NC(=O)[C@H](N)CCNC(=O)c5nc(NC(=O)c6cc(NC(=O)c7cc(NC(=O)c8sccc8Cl)cn7C)cn6C)cn5C)cn4C)cn3C)cn2C)cc1C(=O)NCCC(=O)NCCCNC(=S)Nc1ccc(-c2c3ccc(=O)cc-3oc3cc(O)ccc23)c(C(=O)O)c1`, the Ka [1] was 3.8 ×10⁹ /M, the Activity (HeLa [2]) was “Active” and the Activity (U-251 [3]) was “Active”. For the same molecule, the Activity (HeLa [4]) was “Active”, the fold change (FC) (DNA) was 14 and the Drug uptake [5] was 0.5 µM. For the same molecule, the Drug uptake [6] was 1.6 µM, the Activity (HeLa [7]) was greater than 95% and the Activity (U-251 [8]) was greater than 95%. For the same molecule, the Drug uptake (HeLa [9]) was 0.09 µM, the Drug uptake (HeLa [10]) was 0.2 µM and the Drug uptake (HeLa [11]) was 0.02 µM. For the same molecule, the Drug uptake (U-251 [12]) was 0.09 µM, the Drug uptake (U-251 [13]) was 0.34 µM and the Drug uptake (U-251 [14]) was 0.84 µM.
